{"source": "ChEMBL document CHEMBL4765302", "about": "“Design, synthesis and biological evaluation of novel histone deacetylase1/2 (HDAC1/2) and cyclin-dependent Kinase2 (CDK2) dual inhibitors against malignant cancer” (Eur J Med Chem, 2020)", "key": {"NCI-H460 [1]": {"test_system": "NCI-H460", "assay": "Induction of apoptosis in human NCI-H460 cells assessed as necrotic cells at 0.5 uM incubated for 48 hrs by annexin V-FITC and PI staining based flow cytometry (reference value: 0.632 %)", "type": "functional"}, "NCI-H460 [2]": {"test_system": "NCI-H460", "assay": "Antiproliferative activity against human H460 cells assessed as reduction in cell growth at 8 uM incubated for 72 hrs by CCK-8 assay relative to control", "type": "functional"}, "CDK2/Cyclin A2": {"target": "CDK2/Cyclin A2 (Homo sapiens, UniProt P24941)", "assay": "Inhibition of recombinant human N-terminal GST-tagged CDK2/CyclinA2 expressed in baculovirus infected Sf21 cells using histone H1 as substrate incubated for 10 mins by luminescence based assay"}, "HeLa [3]": {"test_system": "HeLa", "assay": "Induction of apoptosis in human HeLa cells assessed as viable cells at 2 uM incubated for 48 hrs by annexin V-FITC and PI staining based flow cytometry (reference value: 98.5 %)", "type": "functional", "details": "read-out: Activity"}, "NCI-H460 [4]": {"test_system": "NCI-H460", "assay": "Induction of apoptosis in human NCI-H460 cells assessed as viable cells at 2 uM incubated for 48 hrs by annexin V-FITC and PI staining based flow cytometry (reference value: 90.4 %)", "type": "functional", "details": "read-out: Activity"}, "Histone deacetylase 1": {"target": "Histone deacetylase 1 (Homo sapiens, UniProt Q13547)", "sequence (Q13547 whole entry)": "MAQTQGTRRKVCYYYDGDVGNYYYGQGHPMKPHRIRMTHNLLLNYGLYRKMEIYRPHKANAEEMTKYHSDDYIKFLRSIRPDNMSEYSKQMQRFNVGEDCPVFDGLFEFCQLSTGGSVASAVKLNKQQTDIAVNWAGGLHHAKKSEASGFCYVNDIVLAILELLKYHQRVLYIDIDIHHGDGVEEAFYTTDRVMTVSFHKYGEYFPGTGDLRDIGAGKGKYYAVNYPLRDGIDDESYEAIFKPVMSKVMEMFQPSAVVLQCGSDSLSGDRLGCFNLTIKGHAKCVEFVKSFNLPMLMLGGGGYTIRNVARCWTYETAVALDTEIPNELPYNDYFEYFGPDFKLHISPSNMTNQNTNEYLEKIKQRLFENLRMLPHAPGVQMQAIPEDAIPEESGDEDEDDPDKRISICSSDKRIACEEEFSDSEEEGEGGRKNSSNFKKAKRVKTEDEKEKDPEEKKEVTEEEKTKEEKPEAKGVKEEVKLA", "assay": "Inhibition of recombinant human HDAC1 at 10 uM using SIRT1 as substrate incubated for 10 mins followed by substrate addition and measured after 30 mins by fluorescence based assay relative to control", "details": "time 40.0 min", "outline": "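Enzyme inhibition of HDAC1 measured at a single concentration of 10 µM, tested alongside the cell-growth screen.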"}, "[5]": {"assay": "AUC (0 to t) in ICR mouse at 20 mg/kg, ip measured upto 24 hrs by LC-MS/MS analysis", "details": "in vivo"}, "A-375 [6]": {"test_system": "A-375", "assay": "Induction of apoptosis in human A-375 cells assessed as necrotic cells incubated for 48 hrs by annexin V-FITC and PI staining based flow cytometry", "type": "functional, cell-based", "details": "dose 0.5-2 µM"}, "A-375 [7]": {"test_system": "A-375", "assay": "Antimigratory activity against human A-375 cells assessed as inhibition of migration at 0.5 uM incubated for 48 hrs by microscopic based wound healing test", "type": "functional, cell-based", "outline": "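Scratch (wound-healing) migration assay in A375 and H460 cells seeded in 12-well plates. Cells exposed to compound, CS055, roscovitine or DMSO blank for 48 h. At least two independent experiments.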"}, "A-375 [8]": {"test_system": "A-375", "assay": "Induction of apoptosis in human A-375 cells assessed as early apoptotic cells at 1 uM incubated for 48 hrs by annexin V-FITC and PI staining based flow cytometry (reference value: 1.34 %)", "type": "functional"}, "A-375 [9]": {"test_system": "A-375", "assay": "Induction of apoptosis in human A-375 cells assessed as late apoptotic cells at 2 uM incubated for 48 hrs by annexin V-FITC and PI staining based flow cytometry (reference value: 2.24 %)", "type": "functional"}, "HeLa [10]": {"test_system": "HeLa", "assay": "Induction of apoptosis in human HeLa cells assessed as necrotic cells incubated for 48 hrs by annexin V-FITC and PI staining based flow cytometry", "type": "functional, cell-based", "details": "dose 0.5-2 µM"}, "HepG2 [11]": {"test_system": "HepG2", "assay": "Antiproliferative activity against human HepG2 cells assessed as reduction in cell growth at 2 uM incubated for 72 hrs by CCK-8 assay relative to control", "type": "functional"}, "A-375 [12]": {"test_system": "A-375", "assay": "Induction of apoptosis in human A-375 cells assessed as early apoptotic cells at 2 uM incubated for 48 hrs by annexin V-FITC and PI staining based flow cytometry (reference value: 1.34 %)", "type": "functional"}, "[13]": {"assay": "MRT (0 to t) in ICR mouse at 4 mg/kg, iv measured upto 24 hrs by LC-MS/MS analysis", "type": "ADME, organism-based", "details": "in vivo"}, "HepG2 [14]": {"test_system": "HepG2", "assay": "Antiproliferative activity against human HepG2 cells assessed as reduction in cell growth at 8 uM incubated for 72 hrs by CCK-8 assay relative to control", "type": "functional"}, "HepG2 [15]": {"test_system": "HepG2", "assay": "Cytotoxicity against human HepG2 cells assessed as effect on cell morphology at 0.5 to 8 micromol incubated for 48 hrs by microscopic analysis", "type": "functional, cell-based", "details": "dose 0.5-8 µmol", "outline": "(§1)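 Five cancer cell lines treated with compound or DMSO (0.1 %) for 48 h. Morphology inspected by light microscopy at 10× objective.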"}, "NCI-H460 [16]": {"test_system": "NCI-H460", "assay": "Induction of apoptosis in human NCI-H460 cells assessed as viable cells at 0.5 uM incubated for 48 hrs by annexin V-FITC and PI staining based flow cytometry (reference value: 90.4 %)", "type": "functional", "details": "read-out: Activity"}, "HCT-116 [17]": {"test_system": "HCT-116", "assay": "Induction of apoptosis in human HCT-116 cells assessed as necrotic cells at 2 uM incubated for 48 hrs by annexin V-FITC and PI staining based flow cytometry (reference value: 0.124 %)", "type": "functional"}, "HCT-116 [18]": {"test_system": "HCT-116", "assay": "Induction of apoptosis in human HCT-116 cells assessed as early apoptotic cells at 1 uM incubated for 48 hrs by annexin V-FITC and PI staining based flow cytometry (reference value: 4.14 %)", "type": "functional"}, "[19]": {"assay": "MRT (0 to t) in ICR mouse at 20 mg/kg, ip measured upto 24 hrs by LC-MS/MS analysis", "details": "in vivo"}, "HCT-116 [20]": {"test_system": "HCT-116", "assay": "Antitumor activity against human HCT-116 cells xenografted in Balb/c mouse assessed as tumor growth inhibition at 50 mg/kg, ip administered for 21 days and measured on day 21 relative to control", "type": "functional", "details": "HCT-116, ip, 504 h, time 21 day, read-out: GI", "outline": "(§2)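 HCT116 xenografts in BALB/c nude mice. Dosing started when tumours reached 100–300 mm³: intraperitoneal injection once daily for 21 days at 25, 50 or 100 mg/kg, versus blank. Body weight monitored. Tumour growth inhibition computed against blank.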"}, "[21]": {"assay": "Intraperitoneal bioavailability in ICR mouse at 20 mg/kg measured upto 24 hrs by LC-MS/MS analysis", "details": "in vivo, ip"}, "HCT-116 [22]": {"test_system": "HCT-116", "assay": "Antiproliferative activity against human HCT-116 cells assessed as reduction in cell growth at 8 uM incubated for 72 hrs by CCK-8 assay relative to control", "type": "functional"}, "[23]": {"assay": "Clearance in ICR mouse at 4 mg/kg, iv measured upto 24 hrs by LC-MS/MS analysis", "type": "ADME, organism-based", "details": "in vivo", "outline": "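Male ICR mice (N=9). Single dose, either 4 mg/kg intravenous or 20 mg/kg intraperitoneal. Parameters derived: T1/2, Tmax, Cmax, AUC0-t, MRT0-t and CL, with F for the intraperitoneal arm.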"}, "HeLa [24]": {"test_system": "HeLa", "assay": "Induction of apoptosis in human HeLa cells assessed as viable cells at 1 uM incubated for 48 hrs by annexin V-FITC and PI staining based flow cytometry (reference value: 98.5 %)", "type": "functional", "details": "read-out: Activity"}, "HCT-116 [25]": {"test_system": "HCT-116", "assay": "Induction of apoptosis in human HCT-116 cells assessed as late apoptotic cells at 2 uM incubated for 48 hrs by annexin V-FITC and PI staining based flow cytometry (reference value: 1.88 %)", "type": "functional"}, "A-375 [26]": {"test_system": "A-375", "assay": "Cytotoxicity against human A-375 cells assessed as effect on cell morphology at 0.5 to 8 micromol incubated for 48 hrs by microscopic analysis", "type": "functional, cell-based", "details": "dose 0.5-8 µmol", "outline": "as §1"}, "A-375 [27]": {"test_system": "A-375", "assay": "Induction of apoptosis in human A-375 cells assessed as late apoptotic cells at 1 uM incubated for 48 hrs by annexin V-FITC and PI staining based flow cytometry (reference value: 2.24 %)", "type": "functional"}, "HCT-116 [28]": {"test_system": "HCT-116", "assay": "Antitumor activity against human HCT-116 cells xenografted in Balb/c mouse assessed as tumor growth inhibition at 25 mg/kg, ip administered for 21 days and measured on day 21 relative to control", "type": "functional", "details": "HCT-116, ip, 504 h, time 21 day, read-out: GI", "outline": "as §2"}}, "note": "Activity calls are given as the source filed them. The rule behind the calls is not given here.", "data": [{"smiles": "Cc1ccc(Nc2nc(Cl)nc3c2ncn3Cc2ccc(C(=O)Nc3ccccc3N)cc2)cc1", "values": [{"measurement": "Activity", "setting": "NCI-H460 [1]", "result": 0.254, "unit": "%"}, {"measurement": "inhibition at 8 µM", "setting": "NCI-H460 [2]", "result": 82.5, "unit": "%"}, {"measurement": "IC50", "setting": "CDK2/Cyclin A2", "result": 800, "unit": "nM"}, {"measurement": "viability at 2 µM", "setting": "HeLa [3]", "result": 77.4, "unit": "%"}, {"measurement": "viability at 2 µM", "setting": "NCI-H460 [4]", "result": 31.9, "unit": "%"}, {"measurement": "inhibition", "setting": "Histone deacetylase 1", "result": 88.7, "unit": "%"}, {"measurement": "AUC(0-t) at 24 h", "setting": "[5]", "result": 7240, "unit": "ng·h/mL"}, {"measurement": "Activity", "setting": "A-375 [6]", "result": "Dose-dependent effect"}, {"measurement": "inhibition", "setting": "A-375 [7]", "result": "Active"}, {"measurement": "Activity", "setting": "A-375 [8]", "result": 8, "unit": "%"}, {"measurement": "Activity", "setting": "A-375 [9]", "result": 84.8, "unit": "%"}, {"measurement": "Activity", "setting": "HeLa [10]", "result": "Dose-dependent effect"}, {"measurement": "inhibition at 2 µM", "setting": "HepG2 [11]", "result": 76.2, "unit": "%"}, {"measurement": "Activity", "setting": "A-375 [12]", "result": 7.19, "unit": "%"}, {"measurement": "MRT last at 24 h", "setting": "[13]", "result": 0.563, "unit": "h"}, {"measurement": "inhibition at 8 µM", "setting": "HepG2 [14]", "result": 82, "unit": "%"}, {"measurement": "Activity", "setting": "HepG2 [15]", "result": "Active"}, {"measurement": "viability at 0.5 µM", "setting": "NCI-H460 [16]", "result": 88.7, "unit": "%"}, {"measurement": "Activity", "setting": "HCT-116 [17]", "result": 0.639, "unit": "%"}, {"measurement": "Activity", "setting": "HCT-116 [18]", "result": 72.1, "unit": "%"}, {"measurement": "MRT last at 24 h", "setting": "[19]", "result": 4.54, "unit": "h"}, {"measurement": "inhibition in vivo at 50 mg/kg", "setting": "HCT-116 [20]", "result": 40, "unit": "%"}, {"measurement": "bioavailability", "setting": "[21]", "result": 50.8, "unit": "%"}, {"measurement": "inhibition at 8 µM", "setting": "HCT-116 [22]", "result": 81.5, "unit": "%"}, {"measurement": "clearance", "setting": "[23]", "result": 23.3, "unit": "mL/min/kg"}, {"measurement": "viability at 1 µM", "setting": "HeLa [24]", "result": 85.2, "unit": "%"}, {"measurement": "Activity", "setting": "HCT-116 [25]", "result": 13.4, "unit": "%"}, {"measurement": "Activity", "setting": "A-375 [26]", "result": "Active"}, {"measurement": "Activity", "setting": "A-375 [27]", "result": 83.4, "unit": "%"}, {"measurement": "inhibition in vivo at 25 mg/kg", "setting": "HCT-116 [28]", "result": 28, "unit": "%"}]}]}
